pKi: −log10 of the molar value. Bounds are passed on as bounds.

In test [1] the target is 5-hydroxytryptamine receptor 2A (Rattus norvegicus, UniProt P14842). Kind of test: Binding affinity was evaluated in vitro by displacement of [3H]ketanserin from 5-hydroxytryptamine 2A receptor on rat cortical membrane. Summed up: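 Prefrontal cortex membranes from adult male Wistar rats (220-280 g), final dilution 1:60 wt/vol in 50 mM Tris-HCl. Displacer added in Tris-HCl with 10% ethanol. [3H]ketanserin at 0.8 nM final. Nonspecific binding with 1 µM methysergide. Triplicate competition, 10-12 displacer concentrations, two separate experiments. Filtration and scintillation counting. IC50 and Ki calculated.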
A general note: Loss of bound radioactivity is the signal in a displacement assay; it reports binding, not function.

The target in test [2] is T1, 5-hydroxytryptamine receptor 1A (Rattus norvegicus, UniProt P19327).
T1 sequence (P19327 whole entry): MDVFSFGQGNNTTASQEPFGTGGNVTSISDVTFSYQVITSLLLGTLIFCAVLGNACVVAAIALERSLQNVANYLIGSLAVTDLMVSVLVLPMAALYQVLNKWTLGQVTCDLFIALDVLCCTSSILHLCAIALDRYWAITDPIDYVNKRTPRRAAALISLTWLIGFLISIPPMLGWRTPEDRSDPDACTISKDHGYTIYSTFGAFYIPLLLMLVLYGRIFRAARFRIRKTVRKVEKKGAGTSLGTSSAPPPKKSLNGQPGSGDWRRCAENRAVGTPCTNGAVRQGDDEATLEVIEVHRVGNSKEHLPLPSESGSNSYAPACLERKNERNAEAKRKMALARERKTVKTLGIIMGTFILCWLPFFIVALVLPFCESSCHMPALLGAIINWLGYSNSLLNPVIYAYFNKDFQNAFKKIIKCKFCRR
Kind of test: In vitro by displacement of [3H]8-OH-DPAT from 5-hydroxytryptamine 1A receptor on rat cortical membrane. Summed up: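 Cerebral cortex membranes from adult male Wistar rats (220-280 g) in 50 mM Tris-HCl with 4 mM CaCl2, 0.1% ascorbate and 10 µM pargyline. [3H]8-OH-DPAT at 1.5 nM final. Nonspecific binding with 10 µM 5-HT. Incubation 30 min at 37 °C. Triplicate, 10-12 concentrations, two experiments. IC50 and Ki calculated.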

For another test, the system named is Rattus norvegicus. In words: In vivo effective dose against Bezold-Jarisch reflex evoked by 5-HT in urethane-anesthetized rats. It is filed as functional. The gist of the method:
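Bradycardia induced by iv bolus of 5-HT 30 µg/kg. Antagonist or saline given iv (1 mL/kg) after recovery, and 5-HT challenge repeated 5 min later. Heart rate taken from the carotid pressure signal. ED50 in µg/kg iv by linear regression from 3-5 doses, 4-5 rats per dose.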

The target in another test is D(2) dopamine receptor (Rattus norvegicus, UniProt P61169). In words: In vitro by displacement of [3H]raclopride from Dopamine receptor D2 on rat striatal membrane. On the set-up: species or system Striatum.
Test [3] concerns the target T2, Serotonin 3 (5-HT3) receptor (Rattus norvegicus, UniProt P35563+Q9JJ16).
T2 sequence (P35563 whole entry): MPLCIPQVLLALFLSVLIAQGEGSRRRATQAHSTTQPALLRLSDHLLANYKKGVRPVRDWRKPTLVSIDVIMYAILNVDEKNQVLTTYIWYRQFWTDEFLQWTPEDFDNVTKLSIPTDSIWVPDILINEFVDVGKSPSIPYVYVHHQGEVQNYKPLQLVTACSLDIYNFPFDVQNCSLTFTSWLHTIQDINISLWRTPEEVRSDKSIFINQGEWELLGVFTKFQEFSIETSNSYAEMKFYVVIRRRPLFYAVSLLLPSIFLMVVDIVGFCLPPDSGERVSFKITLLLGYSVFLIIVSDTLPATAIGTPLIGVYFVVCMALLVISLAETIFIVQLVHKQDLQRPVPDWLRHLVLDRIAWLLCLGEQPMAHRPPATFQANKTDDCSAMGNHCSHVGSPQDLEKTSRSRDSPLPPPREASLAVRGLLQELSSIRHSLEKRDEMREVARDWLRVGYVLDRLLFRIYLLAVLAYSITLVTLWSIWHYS
T2 sequence (Q9JJ16 whole entry): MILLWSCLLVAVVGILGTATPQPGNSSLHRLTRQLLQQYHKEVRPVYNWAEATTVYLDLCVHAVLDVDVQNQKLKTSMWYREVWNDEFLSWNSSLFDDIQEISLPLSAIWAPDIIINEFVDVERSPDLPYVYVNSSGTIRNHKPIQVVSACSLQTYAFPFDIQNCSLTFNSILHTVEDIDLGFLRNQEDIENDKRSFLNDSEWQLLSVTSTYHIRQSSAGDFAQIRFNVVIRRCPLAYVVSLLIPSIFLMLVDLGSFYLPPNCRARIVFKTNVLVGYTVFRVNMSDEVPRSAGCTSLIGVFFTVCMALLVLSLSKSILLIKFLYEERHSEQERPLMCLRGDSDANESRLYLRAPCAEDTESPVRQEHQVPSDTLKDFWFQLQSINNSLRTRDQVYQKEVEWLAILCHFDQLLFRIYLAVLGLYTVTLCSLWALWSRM
In words: In vitro by displacement of [3H]LY-278584 from 5-hydroxytryptamine 3 receptor on rat entorhinal cortex. The gist of the method:
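Entorhinal cortex membranes from male Wistar rats (220-280 g), 500-600 µg protein, in 50 mM Tris-HCl with 5 mM CaCl2, 0.1% ascorbate and 10 µM pargyline. Nonspecific binding with 10 µM 5-HT. Incubation 30 min at 25 °C. Triplicate, 10-12 concentrations, two experiments. IC50 and Ki calculated.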

The target in test [4] is 5-hydroxytryptamine receptor 4 (Cavia porcellus, UniProt O70528). In words: In vitro by displacement of [3H]GR-113808 from 5-hydroxytryptamine 4 receptor on guinea pig striatal membrane. On the set-up: species or system Striatum. Summed up:
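Striatal membranes from male Dunkin-Hartley guinea pigs (350-400 g) in 50 mM Hepes pH 7.4, 800-900 µg protein. Nonspecific binding with 10 µM 5-HT. Incubation 30 min at 25 °C, then filtration and scintillation counting. Triplicate, 10-12 concentrations, two experiments. IC50 and Ki calculated.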

Sequence of 5-hydroxytryptamine receptor 2A (P14842 whole entry): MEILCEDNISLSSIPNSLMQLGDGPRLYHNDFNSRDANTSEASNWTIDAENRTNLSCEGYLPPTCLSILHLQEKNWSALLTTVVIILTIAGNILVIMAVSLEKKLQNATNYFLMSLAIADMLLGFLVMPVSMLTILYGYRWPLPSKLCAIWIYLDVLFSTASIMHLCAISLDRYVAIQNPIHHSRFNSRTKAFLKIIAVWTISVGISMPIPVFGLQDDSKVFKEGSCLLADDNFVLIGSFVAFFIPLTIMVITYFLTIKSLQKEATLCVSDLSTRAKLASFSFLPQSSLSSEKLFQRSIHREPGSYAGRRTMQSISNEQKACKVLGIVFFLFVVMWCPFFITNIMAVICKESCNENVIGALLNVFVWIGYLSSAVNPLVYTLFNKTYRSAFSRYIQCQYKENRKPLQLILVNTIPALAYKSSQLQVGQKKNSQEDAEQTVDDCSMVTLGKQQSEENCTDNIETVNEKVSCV
Sequence of 5-hydroxytryptamine receptor 4 (O70528 whole entry): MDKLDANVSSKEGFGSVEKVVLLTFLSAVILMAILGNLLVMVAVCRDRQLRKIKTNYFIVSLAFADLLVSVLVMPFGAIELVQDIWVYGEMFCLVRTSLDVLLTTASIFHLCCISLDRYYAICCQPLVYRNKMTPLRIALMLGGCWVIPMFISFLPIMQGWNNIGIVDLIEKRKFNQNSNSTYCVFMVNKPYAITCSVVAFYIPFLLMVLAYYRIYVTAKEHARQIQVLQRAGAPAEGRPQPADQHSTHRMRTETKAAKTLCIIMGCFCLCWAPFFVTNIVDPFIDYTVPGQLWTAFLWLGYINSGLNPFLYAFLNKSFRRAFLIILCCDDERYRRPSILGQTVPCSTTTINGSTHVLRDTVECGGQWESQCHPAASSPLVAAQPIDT
Sequence of D(2) dopamine receptor (P61169 whole entry): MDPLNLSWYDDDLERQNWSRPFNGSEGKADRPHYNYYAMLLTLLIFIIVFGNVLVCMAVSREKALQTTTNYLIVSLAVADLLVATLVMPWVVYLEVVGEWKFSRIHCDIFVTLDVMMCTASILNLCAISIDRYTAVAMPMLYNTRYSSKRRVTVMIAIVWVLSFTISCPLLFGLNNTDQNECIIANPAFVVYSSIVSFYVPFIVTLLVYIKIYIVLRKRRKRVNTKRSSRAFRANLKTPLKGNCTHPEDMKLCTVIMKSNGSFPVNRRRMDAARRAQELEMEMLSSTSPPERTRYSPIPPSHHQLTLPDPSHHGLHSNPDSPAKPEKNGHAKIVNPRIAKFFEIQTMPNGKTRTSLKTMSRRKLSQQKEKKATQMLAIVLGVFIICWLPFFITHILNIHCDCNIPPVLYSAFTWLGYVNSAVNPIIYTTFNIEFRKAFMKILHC

As for `c1ccc(Cn2c(N3CCNCC3)nc3ccccc32)cc1` [LERISETRON], the pKi in test [1] and in test [2] was < 6.00 each time. In addition, the ED50 (usually the dose at which the effect has come halfway, by size or by number of responders) with Rattus norvegicus was 2 µg/kg.

As for `COc1cccc2nc(N3CCNCC3)n(Cc3ccccc3)c12`, the pKi in test [1] and in test [2] was < 6.00 in each case.

As for `COc1cccc2c1nc(N1CCNCC1)n2Cc1ccccc1`, the pKi in test [1] and in test [2] was < 6.00 in each case.

With `Clc1cc2nc(N3CCNCC3)n(Cc3ccccc3)c2cc1Cl`, the pKi in test [1] and in test [2] was < 6.00 each time.

`COc1ccc2c(c1)nc(N1CCNCC1)n2Cc1ccccc1`: the pKi in test [1] and in test [2] was < 6.00 each time.

Consider `Oc1ccc2nc(N3CCNCC3)n(Cc3ccccc3)c2c1`, for which the pKi in test [1] and in test [2] was < 6.00 throughout.

On to `CCCn1c(N2CCNCC2)nc2ccccc21`, for which the pKi in test [1] and in test [2] was < 6.00 each time.

On to `Oc1ccc2c(c1)nc(N1CCNCC1)n2Cc1ccccc1`, for which the pKi in test [1] and in test [2] was < 6.00 each time.

`Clc1ccc2c(c1)nc(N1CCNCC1)n2Cc1ccccc1`: the pKi in test [1] and in test [2] was < 6.00 in each case.

Regarding `COc1ccc2nc(N3CCNCC3)n(Cc3ccccc3)c2c1`, the pKi in test [1] and in test [2] was < 6.00 each time.

On to `CCn1c(N2CCNCC2)nc2ccccc21`, for which the pKi in test [1] and in test [2] was < 6.00 throughout.

Take `Cc1ccc2c(c1)nc(N1CCNCC1)n2Cc1ccccc1`: the pKi in test [1] and in test [2] was < 6.00 in each case.

For `c1ccc2c(c1)nc(N1CCNCC1)n2C1CC1`, the pKi in test [1] and in test [2] was < 6.00 throughout.

In the case of `Cn1c(N2CCNCC2)nc2ccccc21`, the pKi (in general, the negative decadic logarithm of the Ki, by convention in mol/L) in test [1] is < 6.00; in test [2] it was < 6.00; at D(2) dopamine receptor, < 6.00; in test [3], 7.30; in test [4], < 6.00. Also, the ED50 with Rattus norvegicus turned out to be 5.3 µg/kg.

For `Fc1ccc2c(c1)nc(N1CCNCC1)n2Cc1ccccc1`, the pKi in test [1] and in test [2] was < 6.00 throughout.

The molecule `O=C(OCCN1CCCCC1)c1c[nH]c2ccccc12` showed a pKi in test [4] of 9.00.

Consider `Cc1cc2nc(N3CCNCC3)n(Cc3ccccc3)c2cc1C`, for which the pKi in test [1] and in test [2] was < 6.00 in each case.

Regarding `CN1[C@@H]2CC[C@H]1C[C@@H](OC(=O)c1c[nH]c3ccccc13)C2` [TROPISETRON], the 50% effect level in the test on Rattus norvegicus (ED50) was put at a dose of 1.7 µg/kg. The same molecule showed a pKi in test [3] of 8.80.

These data come from ChEMBL document CHEMBL1129945, “New 2-piperazinylbenzimidazole derivatives as 5-HT3 antagonists. Synthesis and pharmacological evaluation” (J Med Chem, 1997).
